Where two headings read alike, the source gives them in different places.
Assays:
[1] = Stability of the analytes in human plasma at QC levels; assay type: in vitro ADME; conditions: for Short-term Dev. (%) / Short-term MCM ± SD: 6 h, r.t.; for Short-term Dev. (%) / Short-term MCM ± SD / Long-term Dev. (%) / Long-term MCM ± SD / Freeze–thaw Dev. (%) / Freeze–thaw MCM ± SD: human plasma; for Short-term Dev. (%) / Short-term MCM ± SD / Long-term Dev. (%) / Long-term MCM ± SD / The autosampler Dev. (24h, %) / The autosampler MCM ± SD (24h) / The autosampler Dev. (48h, %) / The autosampler MCM ± SD (48h) / Freeze–thaw Dev. (%) / Freeze–thaw MCM ± SD: n = 5; for Long-term Dev. (%) / Long-term MCM ± SD: 40 days; for Long-term Dev. (%) / Long-term MCM ± SD / Freeze–thaw Dev. (%) / Freeze–thaw MCM ± SD: −40 °C; for The autosampler Dev. (24h, %) / The autosampler MCM ± SD (24h) / The autosampler Dev. (48h, %) / The autosampler MCM ± SD (48h): autosampler r.t.; for Freeze–thaw Dev. (%) / Freeze–thaw MCM ± SD: four cycles
Outline: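 QC plasma made by spiking working solution into drug-free human plasma (1:9); the phosphate ester is pre-stabilised with 2M sodium cacodylate and 50% KF. Freeze-thaw: frozen at −40 °C for 24 h, thawed at 25 °C. Short-term: 6 h at room temperature. Long-term: −40 °C for 40 days. Quantified by UPLC-MS/MS against 1/x-weighted analyte/IS peak-area-ratio calibration curves.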

[2] = assay type: in vivo, human (Chinese male healthy subjects)
[3] = reported; cited from earlier work

| Compound | Short-term Dev. (%) ([1]; high QC) | Short-term MCM ± SD ([1]; high QC) | Long-term Dev. (%) ([1]; high QC) | Long-term MCM ± SD ([1]; high QC) | The autosampler Dev. (24h, %) ([1]; high QC) [%] | The autosampler MCM ± SD (24h) ([1]; high QC) | The autosampler Dev. (48h, %) ([1]; high QC) [%] | The autosampler MCM ± SD (48h) ([1]; high QC) | Freeze–thaw Dev. (%) ([1]; high QC) | Freeze–thaw MCM ± SD ([1]; high QC) | Short-term Dev. (%) ([1]; low QC) | Short-term MCM ± SD ([1]; low QC) | Long-term Dev. (%) ([1]; low QC) | Long-term MCM ± SD ([1]; low QC) | The autosampler Dev. (24h, %) ([1]; low QC) [%] | The autosampler MCM ± SD (24h) ([1]; low QC) | The autosampler Dev. (48h, %) ([1]; low QC) [%] | The autosampler MCM ± SD (48h) ([1]; low QC) | Freeze–thaw Dev. (%) ([1]; low QC) | Freeze–thaw MCM ± SD ([1]; low QC) | other results |
| --- | --- | --- | --- | --- | --- | --- | --- | --- | --- | --- | --- | --- | --- | --- | --- | --- | --- | --- | --- | --- | --- |
| CCC(=O)OCC(=O)[C@@]1(O)[C@@H](C)C[C@H]2[C@@H]3CCC4=CC(=O)C=C[C@]4(C)[C@@]3(F)[C@@H](O)C[C@@]21C [B21P, betamethasone 21-monopropionate] | −8.64 | 3.944 ± 0.303 × 10^−9 mol·dm^−3 | −9.13 | 3.924 ± 0.078 × 10^−9 mol·dm^−3 | −8.3 | 3.960 ± 0.160 × 10^−9 mol·dm^−3 | −9.13 | 3.924 ± 0.171 × 10^−9 mol·dm^−3 | −2.48 | 4.211 ± 0.301 × 10^−9 mol·dm^−3 | 2.97 | 0.463 ± 0.062 × 10^−9 mol·dm^−3 | 8.42 | 0.488 ± 0.067 × 10^−9 mol·dm^−3 | 7.92 | 0.486 ± 0.020 × 10^−9 mol·dm^−3 | −0.5 | 0.448 ± 0.038 × 10^−9 mol·dm^−3 | 2.97 | 0.463 ± 0.024 × 10^−9 mol·dm^−3 | Short-term Dev. (%) ([1]; middle QC): −2.87%; Short-term MCM ± SD ([1]; middle QC): 1.873 ± 0.094 × 10^−9 mol·dm^−3; Long-term Dev. (%) ([1]; middle QC): −1.98%; Long-term MCM ± SD ([1]; middle QC): 1.891 ± 0.143 × 10^−9 mol·dm^−3; The autosampler Dev. (24h, %) ([1]; middle QC): 2.05%; The autosampler MCM ± SD (24h) ([1]; middle QC): 1.993 ± 0.129 × 10^−9 mol·dm^−3; The autosampler MCM ± SD (48h) ([1]; middle QC): 2.007 ± 0.156 × 10^−9 mol·dm^−3; Freeze–thaw Dev. (%) ([1]; middle QC): 1.08%; Freeze–thaw MCM ± SD ([1]; middle QC): 1.949 ± 0.147 × 10^−9 mol·dm^−3; plasma concentration in healthy subjects' plasma samples (detectability) ([2]; after i.m. injection of the compound medicine BSP and BDP): slightly above the LLOQ |
| CCC(=O)OCC(=O)[C@@]1(OC(=O)CC)[C@@H](C)C[C@H]2[C@@H]3CCC4=CC(=O)C=C[C@]4(C)[C@@]3(F)[C@@H](O)C[C@@]21C [BDP, betamethasone dipropionate] | −0.51 | 44.42 ± 0.893 × 10^−9 mol·dm^−3 | 4.01 | 46.43 ± 1.399 × 10^−9 mol·dm^−3 | −6.84 | 41.59 ± 1.016 × 10^−9 mol·dm^−3 | −2.95 | 43.33 ± 1.131 × 10^−9 mol·dm^−3 | 0.68 | 44.94 ± 1.177 × 10^−9 mol·dm^−3 | 4.0 | 0.258 ± 0.048 × 10^−9 mol·dm^−3 | −3.2 | 0.240 ± 0.012 × 10^−9 mol·dm^−3 | −11.2 | 0.220 ± 0.016 × 10^−9 mol·dm^−3 | −10.4 | 0.222 ± 0.020 × 10^−9 mol·dm^−3 | 11.2 | 0.276 ± 0.042 × 10^−9 mol·dm^−3 | Short-term Dev. (%) ([1]; middle QC): 2.04%; Short-term MCM ± SD ([1]; middle QC): 4.746 ± 0.155 × 10^−9 mol·dm^−3; Long-term Dev. (%) ([1]; middle QC): 1.80%; Long-term MCM ± SD ([1]; middle QC): 4.734 ± 0.141 × 10^−9 mol·dm^−3; The autosampler Dev. (24h, %) ([1]; middle QC): −7.45%; The autosampler MCM ± SD (24h) ([1]; middle QC): 4.304 ± 0.123 × 10^−9 mol·dm^−3; The autosampler Dev. (48h, %) ([1]; middle QC): −5.68%; The autosampler MCM ± SD (48h) ([1]; middle QC): 4.387 ± 0.103 × 10^−9 mol·dm^−3; Freeze–thaw Dev. (%) ([1]; middle QC): 3.45%; Freeze–thaw MCM ± SD ([1]; middle QC): 4.811 ± 0.135 × 10^−9 mol·dm^−3; elimination half-life time [3]: 25.8 min |
| C[C@H]1C[C@H]2[C@@H]3CCC4=CC(=O)C=C[C@]4(C)[C@@]3(F)[C@@H](O)C[C@]2(C)[C@@]1(O)C(=O)CO [BOH, betamethasone] | 8.02 | 64.74 ± 5.074 × 10^−9 mol·dm^−3 | −12.3 | 52.55 ± 2.816 × 10^−9 mol·dm^−3 | −10.82 | 53.47 ± 2.906 × 10^−9 mol·dm^−3 | 6.68 | 63.95 ± 3.102 × 10^−9 mol·dm^−3 | 5.54 | 63.29 ± 2.673 × 10^−9 mol·dm^−3 | 9.63 | 0.610 ± 0.048 × 10^−9 mol·dm^−3 | 7.34 | 0.597 ± 0.064 × 10^−9 mol·dm^−3 | 5.04 | 0.584 ± 0.056 × 10^−9 mol·dm^−3 | 2.29 | 0.569 ± 0.087 × 10^−9 mol·dm^−3 | 3.67 | 0.577 ± 0.038 × 10^−9 mol·dm^−3 | Short-term Dev. (%) ([1]; middle QC): 8.82%; Short-term MCM ± SD ([1]; middle QC): 10.87 ± 0.633 × 10^−9 mol·dm^−3; Long-term Dev. (%) ([1]; middle QC): 5.78%; Long-term MCM ± SD ([1]; middle QC): 10.57 ± 0.577 × 10^−9 mol·dm^−3; The autosampler MCM ± SD (24h) ([1]; middle QC): 10.20 ± 0.505 × 10^−9 mol·dm^−3; The autosampler Dev. (48h, %) ([1]; middle QC): 3.89%; The autosampler MCM ± SD (48h) ([1]; middle QC): 10.38 ± 0.513 × 10^−9 mol·dm^−3; Freeze–thaw Dev. (%) ([1]; middle QC): 4.88%; Freeze–thaw MCM ± SD ([1]; middle QC): 10.48 ± 0.645 × 10^−9 mol·dm^−3; AUC0–∞ ([2]; Reference formulation, mean ± SD, n = 23): 915.3 ± 206.5 × 10^−9 mol·dm^−3·h^−1; AUC0–∞ ([2]; Test formulation, mean ± SD, n = 23): 856.6 ± 269.4 × 10^−9 mol·dm^−3·h^−1; AUC0–t ([2]; Test formulation, t = 4 h (BDP), 120 h (BOH), 360 h (B17P), mean ± SD, n = 23): 820.2 ± 249.4 × 10^−9 mol·dm^−3·h^−1 |
| C[C@H]1C[C@H]2[C@@H]3CCC4=CC(=O)C=C[C@]4(C)[C@@]3(F)[C@@H](O)C[C@]2(C)[C@@]1(O)C(=O)COP(=O)([O-])[O-].[Na+].[Na+] [BSP, betamethasone sodium phosphate] | −3.78 | 310.9 ± 14.43 × 10^−9 mol·dm^−3 | −1.02 | 320.0 ± 10.35 × 10^−9 mol·dm^−3 | −2.94 | 313.6 ± 35.39 × 10^−9 mol·dm^−3 | 11.19 | 359.2 ± 22.46 × 10^−9 mol·dm^−3 | −2.50 | 315.1 ± 4.665 × 10^−9 mol·dm^−3 | −1.19 | 4.988 ± 0.250 × 10^−9 mol·dm^−3 | −1.07 | 4.994 ± 0.560 × 10^−9 mol·dm^−3 | 4.03 | 5.252 ± 0.696 × 10^−9 mol·dm^−3 | 10.63 | 5.585 ± 0.616 × 10^−9 mol·dm^−3 | −2.84 | 4.905 ± 0.357 × 10^−9 mol·dm^−3 | Short-term Dev. (%) ([1]; middle QC): −2.55%; Short-term MCM ± SD ([1]; middle QC): 39.36 ± 5.767 × 10^−9 mol·dm^−3; Long-term Dev. (%) ([1]; middle QC): −1.06%; Long-term MCM ± SD ([1]; middle QC): 39.94 ± 5.576 × 10^−9 mol·dm^−3; The autosampler Dev. (24h, %) ([1]; middle QC): 1.08%; The autosampler MCM ± SD (24h) ([1]; middle QC): 40.83 ± 5.209 × 10^−9 mol·dm^−3; The autosampler Dev. (48h, %) ([1]; middle QC): 9.88%; The autosampler MCM ± SD (48h) ([1]; middle QC): 44.38 ± 5.581 × 10^−9 mol·dm^−3; Freeze–thaw Dev. (%) ([1]; middle QC): −2.67%; Freeze–thaw MCM ± SD ([1]; middle QC): 39.30 ± 5.785 × 10^−9 mol·dm^−3; stability in human blank plasma ([1]; without stabilizer (sodium cacodylate, potassium fluoride)): labile |

Source: publication PMC5042352 (Analytical methods : advancing methods and applications, 2016)
